The results in this text go back to article PMC4338372 (FEBS Open Bio, 2015).

In assay [1] the test system is SH3 domain of DOCK180 (SH3DOCK). The assay can be described thus: Pull-down of 6His-ELMO1 constructs on immobilized GST-SH3DOCK. It is filed as binding, human. The conditions noted are these: bacterially expressed 6His-ELMO1; 1 h at 4 °C; anti-polyHistidine western blot. In short, it runs like this:
(§1)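 GST-tagged SH3 domains (Hck residues 77–141; human DOCK180 residues 9–69) and 6His-ELMO1 (wild type 1–727, 532–727 and 532–707) were made in E. coli BL21(DE3) (1 mM IPTG, LB, 3 h, 37 °C). ELMO1 was purified by Ni–NTA and gel filtration, GST fusions on glutathione resin. ELMO1 was incubated with resin-bound SH3 (1 mg/ml) for 1 h at 4 °C in pH 7.5 Hepes buffer. Beads were washed three times, eluted denaturing, and analysed by SDS–PAGE and anti-His immunoblot.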

Assay [2] concerns the target SH3 domain of Hck (SH3Hck) (Homo sapiens, UniProt P08631). In words: Pull-down of 6His-ELMO1 constructs on immobilized GST-SH3Hck. It is filed as binding. The conditions noted are these: bacterially expressed 6His-ELMO1; 1 h at 4 °C; anti-polyHistidine western blot. The gist of the method: as §1
In assay [3] the test system is CLIP-SH3Hck. The assay can be described thus: FRET of SNAP-ELMO1 constructs and CLIP-SH3Hck in HEK293T cells by flow cytometry. The class given is cell-based. The conditions noted are these: HEK293T co-transfected with CLIP-SH3Hck; control CLIP-SH3Hck alone.
Assay [4] addresses SH3Hck. The assay can be described thus: Solid-phase enzyme immunoassay. It is filed as binding. The conditions noted are these: preliminary solid-phase enzyme immunoassay; data not shown.

Chain of SH3 domain of Hck (SH3Hck) (P08631 77-141): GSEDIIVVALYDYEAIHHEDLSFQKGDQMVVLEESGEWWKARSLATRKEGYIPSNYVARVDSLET

B1: ELMO532–707: C-terminal domain of ELMO1 without the polyproline motif (protein)
chain: PILELKEKIQPEILELIKQQRLNRLVEGTCFRKLNARRRQDKFWYCRLSPNHKVLHYGDLEESPQGEVPHDSLQDKLPVADIKAVVTGKDCPHMKEKGALKQNKEVLELAFSILYDSNCQLNFIAPDKHEYCIWTDGLNALLGKDMMSDLTRNDLDTLLSMEIKLRLLDLENIQIP
modifications: left off: 6His (TEV cleavable), end not stated, kept
In the case of B1, the “pull-down by immobilized GST-SH3DOCK” value in assay [1] is listed as “efficiently pulled-down”.

B2: ELMO532–727: C-terminal domain of ELMO1 with the polyproline motif (protein)
chain: PILELKEKIQPEILELIKQQRLNRLVEGTCFRKLNARRRQDKFWYCRLSPNHKVLHYGDLEESPQGEVPHDSLQDKLPVADIKAVVTGKDCPHMKEKGALKQNKEVLELAFSILYDSNCQLNFIAPDKHEYCIWTDGLNALLGKDMMSDLTRNDLDTLLSMEIKLRLLDLENIQIPDAPPPIPKEPSNYDFVYDCN
modifications: left off: 6His (TEV cleavable), end not stated, kept
Turning to B2, the “pull-down by immobilized GST-SH3DOCK” value in assay [1] is recorded as “efficiently pulled-down”. Also, the “pull-down by immobilized GST-SH3Hck” value in assay [2] is “specifically pulled-down”. In addition, the “median FRET intensity compared to control cells” value in assay [3] is reported as “significantly higher median FRET intensity compared to control cells”. Further, in assay [4], the “dissociation rate of SH3Hck” value is “ten-micromolar range”.

B3: ELMO1–727: wild type (murine) ELMO1 protein (protein)
chain: MPPPSDIVKVAIEWPGAYPKLMEIDQKKPLSAIIKEVCDGWSLANHEYFALQHADSSNFYITEKNRNEIKNGTILRLTTSPAQNAQQLHERIQSSSMDAKLEALKDLASLSRDVTFAQEFINLDGISLLTQMVESGTERYQKLQKIMKPCFGDMLSFTLTAFVELMDHGIVSWDTFSVAFIKKIASFVNKSAIDISILQRSLAILESMVLNSHDLYQKVAQEITIGQLIPHLQGTDQEIQTYTIAVINALFLKAPDERRQEMANILAQKQLRYIILTHVIRAQRAINNEMAHQLYVLQVLTFNLLEDRMMTKMDPQDQAQRDIIFELRRIAFDAESEPNNSSGSMEKRKSMYTRDYKKLGFINHVNPAMDFTQTPPGMLALDNMLYFAKHHQDAYIRIVLENSSREDKHECPFGRSSIELTKMLCEILKVGELPSETCNDFHPMFFTHDRSFEEFFCICIQLLNKTWKEMRATSEDFNKVMQVVKEQVMRALTTKPSSLDQFKSKLQNLSYTEILKIRQSERMNQEDFQSRPILELKEKIQPEILELIKQQRLNRLVEGTCFRKLNARRRQDKFWYCRLSPNHKVLHYGDLEESPQGEVPHDSLQDKLPVADIKAVVTGKDCPHMKEKGALKQNKEVLELAFSILYDSNCQLNFIAPDKHEYCIWTDGLNALLGKDMMSDLTRNDLDTLLSMEIKLRLLDLENIQIPDAPPPIPKEPSNYDFVYDCN
modifications: left off: 6His (TEV cleavable), end not stated, kept
Turning to B3, in assay [1], the “pull-down by immobilized GST-SH3DOCK” value is “successfully pulled-down”. Besides, in assay [2], the “pull-down by immobilized GST-SH3Hck” value is on record as “successfully pulled-down”.
